High-throughput results (PubChem)
TRPC4 potent: allosteric potentiators of mouse TRPC4 channel. HEK293 TRPC4beta/mu-opioid, DAMGO EC20, Fluo-4 Ca2+ flux; active compounds read high. Q9QUQ5. AID 2227. actives 0.42% (n = 310,000). B-score at 10 µM;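 active = B-score of calcium response area above 5 SD of library B-scores, with initial fluorescence ratio within 5 SD of library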
Target sequence (Q9QUQ5 whole entry, looked up): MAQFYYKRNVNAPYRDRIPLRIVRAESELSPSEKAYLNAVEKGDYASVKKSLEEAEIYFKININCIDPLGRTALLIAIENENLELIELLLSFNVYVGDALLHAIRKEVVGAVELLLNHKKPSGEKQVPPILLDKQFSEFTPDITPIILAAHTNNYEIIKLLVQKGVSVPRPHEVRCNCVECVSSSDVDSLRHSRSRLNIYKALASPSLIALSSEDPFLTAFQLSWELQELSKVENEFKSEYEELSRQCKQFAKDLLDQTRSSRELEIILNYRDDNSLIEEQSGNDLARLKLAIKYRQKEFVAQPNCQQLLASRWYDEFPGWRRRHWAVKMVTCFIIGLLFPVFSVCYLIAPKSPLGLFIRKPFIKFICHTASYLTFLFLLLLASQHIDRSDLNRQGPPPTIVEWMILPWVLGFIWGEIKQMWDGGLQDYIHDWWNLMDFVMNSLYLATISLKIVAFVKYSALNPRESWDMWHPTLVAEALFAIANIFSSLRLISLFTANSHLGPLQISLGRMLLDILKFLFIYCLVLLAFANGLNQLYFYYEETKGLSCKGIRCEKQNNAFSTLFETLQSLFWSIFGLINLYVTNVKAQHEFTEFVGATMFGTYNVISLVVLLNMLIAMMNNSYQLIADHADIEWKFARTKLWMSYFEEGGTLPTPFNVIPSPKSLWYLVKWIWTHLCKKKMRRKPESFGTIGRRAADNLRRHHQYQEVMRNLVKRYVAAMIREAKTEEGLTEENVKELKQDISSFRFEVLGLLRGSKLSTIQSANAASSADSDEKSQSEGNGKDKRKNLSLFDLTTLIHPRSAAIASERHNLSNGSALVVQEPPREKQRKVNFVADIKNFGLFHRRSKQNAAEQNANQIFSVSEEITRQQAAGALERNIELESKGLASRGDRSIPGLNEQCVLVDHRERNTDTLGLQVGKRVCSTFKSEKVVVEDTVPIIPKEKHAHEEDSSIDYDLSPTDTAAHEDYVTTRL
TRPC6 inhibitor: inhibitors of mouse TRPC6 channel. HEK293-TRPC6, membrane potential dye, ACh-evoked depolarization; active compounds read low. B-score at 10 µM. AID 2553. actives 1.1% (n = 310,000). Q61143;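 active = B-score under library mean minus 3 SD, initial fluorescence not abnormally high, positive integrated signal ratio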;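 note: B-score derived from integrated fluorescence ratio over the kinetic read; more negative B-score means stronger inhibition of depolarization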
TRPC6 activator: mouse TRPC6 channel activation. HEK293-TRPC6 membrane potential dye fluorescence; active compounds read high. actives 0.13% (n = 310,000). B-score at 10 µM;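 active = B-score of the integrated fluorescence ratio above library mean plus 3 SD, and starting fluorescence ratio within library mean plus 5 SD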;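 note: higher score means more depolarization so channel activation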
TRPC4 inh: blocks the mouse TRPC4 cation channel | actives 0.39% (n = 300,000) | Q9QUQ5 | HEK293 TRPC4beta/mu-opioid, DAMGO-evoked Fluo4 calcium flux; active compounds read low | B-score at 10 µM;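 active = B-score over 3 SD under the library average, no early fluorescence shift, positive overall ratio signal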
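Material: HEK293 cells with stable TRPC4beta plus mu-opioid receptor expression / Probe or stimulus: DAMGO in two steps, submaximal then maximal / Compound: single concentration per test compound / Technique: kinetic Fluo4 fluorescence imaging of calcium influx / Read-out: per-well B score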
TRPC4 act: activators of mouse TRPC4 channel; HEK293 TRPC4beta/mu-opioid, Fluo4 calcium fluorescence; active compounds read high; B-score at 10 µM; actives 0.49% (n = 310,000); AID 2237;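 active = B-score above 5 SD of library B-scores, and initial fluorescence ratio not above library mean plus 5 SD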;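 note: positive B-score marks a calcium rise read as TRPC4 activation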
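System: HEK293 cells stably co-expressing mouse TRPC4beta and mu-opioid receptor; Schedule: Fluo4 dye loading 45 min at room temperature, 110 s recording; Detection: Fluo4 fluorescence, kinetic; Evaluation: B-scored integrated calcium fluorescence ratio; Controls: buffer (low) and maximal DAMGO (high).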
Numbers stand for hits. Hits are enriched below; roughly 2.3% of the tested compounds scored in any of these assays.

Results for O=C(Cn1nc(-c2ccccc2)ccc1=O)NCCN1CCN(Cc2ccccc2)CC1 ?
TRPC4 potent: 19; TRPC6 inhibitor: inactive; TRPC6 activator: inactive; TRPC4 inh: inactive; TRPC4 act: inactive

How did Cc1cccc(OCCC(=O)NCC(c2ccccc2)N(C)C)c1 (stereo not given) do in these assays?
TRPC4 potent: inactive; TRPC6 inhibitor: inactive; TRPC6 activator: inactive; TRPC4 inh: inactive; TRPC4 act: 103

How did O=S(=O)(CS(=O)(=O)c1ccc(Cl)cc1)c1ccc(Cl)cc1 do in these assays?
TRPC4 potent: inactive; TRPC6 inhibitor: inactive; TRPC6 activator: inactive; TRPC4 inh: inactive; TRPC4 act: inactive

How did CN(C)CCOC(=O)C12CC3(C)CC(C)(CC(C)(C3)C1)C2 do in these assays?
TRPC4 potent: inactive; TRPC6 inhibitor: inactive; TRPC6 activator: inactive; TRPC4 inh: inactive; TRPC4 act: 46

How did Cc1ccccc1Nc1cc(C)c2c(O)cccc2n1 do in these assays?
TRPC4 potent: inactive; TRPC6 inhibitor: inactive; TRPC6 activator: inactive; TRPC4 inh: inactive; TRPC4 act: 72

How did COc1ccc(C(CNC(=O)Cc2ccccc2Cl)N2CCCCC2)cc1 (stereo not given) do in these assays?
TRPC4 potent: inactive; TRPC6 inhibitor: inactive; TRPC6 activator: inactive; TRPC4 inh: inactive; TRPC4 act: inactive

How did CCOC(=O)C1(CC2CCCCO2)CCN(Cc2nccn2-c2cccc(C)c2)CC1 (stereo not given) do in these assays?
TRPC4 potent: inactive; TRPC6 inhibitor: inactive; TRPC6 activator: inactive; TRPC4 inh: inactive; TRPC4 act: inactive

Results for COc1nc(N=C(N)N)nc2ccc(C)cc12 ?
TRPC4 potent: inactive; TRPC6 inhibitor: inactive; TRPC6 activator: inactive; TRPC4 inh: -5; TRPC4 act: inactive

Results for CCOC(=O)C1CCN(Cc2cnc(NC(=O)OC)s2)CC1 ?
TRPC4 potent: inactive; TRPC6 inhibitor: inactive; TRPC6 activator: inactive; TRPC4 inh: inactive; TRPC4 act: inactive

Results for CNCC(=O)Nc1ccc(Cl)c(C(F)(F)F)c1 ?
TRPC4 potent: 28; TRPC6 inhibitor: inactive; TRPC6 activator: inactive; TRPC4 inh: inactive; TRPC4 act: inactive

Results for Cc1nn(-c2ccccc2)c(Cl)c1/C=N/Nc1ccc(S(=O)(=O)Nc2ccccc2C(=O)O)cc1[N+](=O)[O-] ?
TRPC4 potent: inactive; TRPC6 inhibitor: inactive; TRPC6 activator: inactive; TRPC4 inh: -6; TRPC4 act: inactive

Results for O=C(c1ccc(C(F)(F)F)cc1)N1CCC(=O)N(C(COCc2ccccc2)Cc2ccccc2)CC1 (stereo not given) ?
TRPC4 potent: inactive; TRPC6 inhibitor: inactive; TRPC6 activator: inactive; TRPC4 inh: inactive; TRPC4 act: inactive

How did CN(C)CCOC(=O)C12CC3CC(CC(C3)C1)C2 do in these assays?
TRPC4 potent: inactive; TRPC6 inhibitor: inactive; TRPC6 activator: inactive; TRPC4 inh: inactive; TRPC4 act: inactive

How did Cc1ccc(NC(=O)Nc2ccc([N+](=O)[O-])cc2)nc1 do in these assays?
TRPC4 potent: inactive; TRPC6 inhibitor: inactive; TRPC6 activator: inactive; TRPC4 inh: inactive; TRPC4 act: inactive

What do the screens show for `OCc1cn(-c2ccccc2)nc1-c1ccc(Br)cc1`?
TRPC4 potent: inactive; TRPC6 inhibitor: inactive; TRPC6 activator: inactive; TRPC4 inh: inactive; TRPC4 act: inactive

How did Oc1c(CN2CCc3ccccc3C2)cc(Cl)c2cccnc12 do in these assays?
TRPC4 potent: inactive; TRPC6 inhibitor: inactive; TRPC6 activator: inactive; TRPC4 inh: inactive; TRPC4 act: 69

What do the screens show for `OC(COc1ccccc1)CN1C2=NCCCN2c2ccccc21` (stereo not given)?
TRPC4 potent: inactive; TRPC6 inhibitor: inactive; TRPC6 activator: inactive; TRPC4 inh: -5; TRPC4 act: inactive

What do the screens show for `O=C(c1sc2ccccc2c1Cl)N(Cc1ccccc1)C1CCS(=O)(=O)C1` (stereo not given)?
TRPC4 potent: inactive; TRPC6 inhibitor: inactive; TRPC6 activator: inactive; TRPC4 inh: inactive; TRPC4 act: 107

What do the screens show for `CCOC(=O)C1CCN(Cc2nc3ccc([N+](=O)[O-])cc3c(=O)n2-c2ccc(OC)cc2OC)CC1`?
TRPC4 potent: inactive; TRPC6 inhibitor: inactive; TRPC6 activator: inactive; TRPC4 inh: inactive; TRPC4 act: 59

Results for CC(=O)c1ccc(N2CCN(C(=O)Nc3cccc(F)c3)CC2)cc1 ?
TRPC4 potent: inactive; TRPC6 inhibitor: inactive; TRPC6 activator: inactive; TRPC4 inh: inactive; TRPC4 act: inactive

How did Cc1ccccc1C(=O)NC(=S)NC1CCSC1=O (stereo not given) do in these assays?
TRPC4 potent: inactive; TRPC6 inhibitor: inactive; TRPC6 activator: inactive; TRPC4 inh: inactive; TRPC4 act: inactive

What do the screens show for `O=C(Nc1cccc2ncccc12)c1cccc(F)c1`?
TRPC4 potent: inactive; TRPC6 inhibitor: inactive; TRPC6 activator: inactive; TRPC4 inh: inactive; TRPC4 act: inactive

How did O=[N+]([O-])C1=CC=C2C(=NC3(CCCCC3)N2O)C1=NC1CCCCC1 do in these assays?
TRPC4 potent: inactive; TRPC6 inhibitor: inactive; TRPC6 activator: inactive; TRPC4 inh: inactive; TRPC4 act: inactive

What do the screens show for `c1ccc(-c2nn3c(C4CCCCC4)nnc3s2)nc1`?
TRPC4 potent: inactive; TRPC6 inhibitor: inactive; TRPC6 activator: inactive; TRPC4 inh: inactive; TRPC4 act: inactive

Results for NNC1=N[C@H]2CS(=O)(=O)C[C@H]2S1 ?
TRPC4 potent: inactive; TRPC6 inhibitor: inactive; TRPC6 activator: inactive; TRPC4 inh: inactive; TRPC4 act: inactive

What do the screens show for `O=C(NCc1ccccc1)C1=C[C@H](c2ccc(Br)cc2)C[C@H](OCc2ccc(CO)cc2)O1`?
TRPC4 potent: 15; TRPC6 inhibitor: inactive; TRPC6 activator: inactive; TRPC4 inh: inactive; TRPC4 act: inactive

Results for CCC(=O)c1ccc(OCC(O)CNCCc2ccc(Cl)cc2)cc1 (stereo not given) ?
TRPC4 potent: inactive; TRPC6 inhibitor: inactive; TRPC6 activator: inactive; TRPC4 inh: inactive; TRPC4 act: 59

What do the screens show for `CC(C)c1ccc(NC(=O)CCNS(=O)(=O)c2cc(Br)cnc2N)cc1`?
TRPC4 potent: inactive; TRPC6 inhibitor: inactive; TRPC6 activator: inactive; TRPC4 inh: inactive; TRPC4 act: inactive

How did COc1ccccc1CCc1nnc(CCC(=O)NCCCOc2cccnc2)o1 do in these assays?
TRPC4 potent: inactive; TRPC6 inhibitor: inactive; TRPC6 activator: inactive; TRPC4 inh: -6; TRPC4 act: inactive

Results for C=CCc1cc(Cl)ccc1OCCn1ccnc1 ?
TRPC4 potent: 14; TRPC6 inhibitor: inactive; TRPC6 activator: inactive; TRPC4 inh: inactive; TRPC4 act: 116

Results for O=C(Nc1cccc2ncccc12)c1cccc(Br)c1 ?
TRPC4 potent: 14; TRPC6 inhibitor: inactive; TRPC6 activator: inactive; TRPC4 inh: inactive; TRPC4 act: inactive

What do the screens show for `CN1CCN(S(=O)(=O)c2ccc(Cl)c3ccccc23)CC1`?
TRPC4 potent: inactive; TRPC6 inhibitor: inactive; TRPC6 activator: inactive; TRPC4 inh: inactive; TRPC4 act: inactive
